The data set in a line: Thiol reactivity assay. The settings on record: room temperature, 1H NMR. In kind it is physicochemical. The gist of the method:
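Dehydroamino-acid peptide (typically 0.010–0.015 mmol) in DMSO-d6 with 1,3,5-trimethoxybenzene as internal standard, treated with 2 equiv cysteamine added from a freshly prepared 0.5 M stock in DMSO-d6. 1H NMR spectra were recorded over time, and loss of starting peptide was quantified from diagnostic signals against the internal standard. Peptides unreactive at room temperature were heated stepwise to 60, 80 and 100 °C.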

As to `C=C1CCOC1=O` [α-methylene-γ-butyrolactone], the “time to complete consumption of the electrophile by cysteamine” value was not above 5 min.

The record behind these values is PMC7077758 (The Journal of organic chemistry, 2019).
